Source: paper PMC9494671 (ACS Omega, 2022)

Key:
[1] = system: Human hepatocellular carcinoma cell line (HepG2); assay: MTT cytotoxicity assay, HepG2; format: cell-based; conditions: for IC50: Homo sapiens, HepG2, 24 h, read-out: IC50 (μM) HePG2; for cytotoxic activity, class in words, HepG2: MTT assay
Summary of the method: (§1)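 Cells grown in RPMI-1640 with 10% FBS, penicillin 100 units/mL and streptomycin 100 μg/mL at 37 °C, 5% CO2. Seeded at 1.0 × 10^4 cells/well for 48 h, then exposed to a range of test compound concentrations for 24 h, with CA-4 as positive control. MTT (5 mg/mL solution) added for 4 h, formazan dissolved in DMSO, absorbance read at 570 nm. IC50 = 50% growth inhibition, mean ± SD.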

[2] = system: Human colorectal carcinoma cell line (HCT-116); assay: MTT cytotoxicity assay, HCT-116; format: cell-based; conditions: for IC50: Homo sapiens, HCT-116, 24 h, read-out: IC50 (μM) HCT-116; for cytotoxic activity, class in words, HCT-116: MTT assay
Summary of the method: as §1

[3] = system: Human breast adenocarcinoma cell line (MCF-7); assay: MTT cytotoxicity assay, MCF-7; format: cell-based; conditions: for IC50: Homo sapiens, MCF7, 24 h, read-out: IC50 (μM) MCF-7; for cytotoxic activity, class in words, MCF-7: MTT assay
Summary of the method: as §1

[4] = system: Epitheloid cervix carcinoma cell line (HeLa); assay: MTT cytotoxicity assay, HeLa; format: cell-based, human; conditions: for IC50: Homo sapiens, 24 h, read-out: IC50 (μM) HeLa; for cytotoxic activity, class in words, HeLa: MTT assay
Summary of the method: as §1

[5] = system: HepG2, HCT-116, MCF-7, and HeLa cell lines; assay: MTT cytotoxicity assay, statements over the four tested cell lines; format: cell-based, human; conditions: all tested cell lines
Summary of the method: as §1

tubulin = assay: In vitro tubulin polymerization inhibition assay; format: biochemical; conditions: read-out: IC50 (μM) tubulin polymerization inhibition; 4 mg/mL tubulin, 37 °C, OD340, mean ± SD from three independent experiments
[6] = cited from earlier work

COc1cc(-c2csc(NC(=O)CCl)n2)cc(OC)c1OC [Compound 4, 2-Chloro-N-(4-(3,4,5-trimethoxyphenyl)thiazol-2-yl)acetamide]
IC50 [1]: 62.6 ± 3.1 µM | IC50 [2]: 69 ± 3.5 µM | IC50 [3]: 62.9 ± 3.1 µM | IC50 [4]: 76.9 ± 3.8 µM | cytotoxic effect, class in words, tested cell lines [5]: weak (51–100 (weak))

COc1cc(-c2csc(NC(=O)CNc3ccccc3)n2)cc(OC)c1OC [Compound 7a, 2-(Phenylamino)-N-(4-(3,4,5-trimethoxyphenyl)thiazol-2-yl)acetamide]
IC50 [1]: 94.1 ± 4.7 µM | cytotoxic activity, class in words, HepG2 [1]: weak (51–100 (weak)) | IC50 [2]: 52.5 ± 2.6 µM | cytotoxic activity, class in words, HCT-116 [2]: weak (51–100 (weak)) | IC50 [3]: > 100 µM | cytotoxic activity, class in words, MCF-7 [3]: weak (51–100 (weak)) | IC50 [4]: 54.1 ± 2.7 µM | cytotoxic activity, class in words, HeLa [4]: noncytotoxic (above 100 (noncytotoxic))

COc1cc(-c2csc(NC(=O)CNN)n2)cc(OC)c1OC [Compound 8, 2-Hydrazinyl-N-(4-(3,4,5-trimethoxyphenyl)thiazol-2-yl)acetamide]
IC50 [1]: 3.35 ± 0.2 µM | IC50 [2]: 5.32 ± 0.3 µM | IC50 [3]: 8.66 ± 0.4 µM | IC50 [4]: 6.15 ± 0.3 µM | IC50 (tubulin): 3.91 ± 0.24 µM

COc1cc(-c2csc(NC(=O)CNc3ccc(Br)cc3)n2)cc(OC)c1OC [Compound 7b, 2-((4-Bromophenyl)amino)-N-(4-(3,4,5-trimethoxyphenyl)thiazol-2-yl)acetamide]
IC50 [1]: 34.2 ± 1.7 µM | IC50 [2]: 9.35 ± 0.5 µM | IC50 [3]: 44.8 ± 2.2 µM | IC50 [4]: 13.1 ± 0.7 µM

COc1ccc(/C=C\c2cc(OC)c(OC)c(OC)c2)cc1O [CA-4, combretastatin A-4, reference compound]
IC50 [1]: 4.5 ± 0.2 µM | IC50 [2]: 5.23 ± 0.3 µM | IC50 [3]: 4.17 ± 0.2 µM | IC50 [4]: 5.57 ± 0.3 µM | IC50 (tubulin): […] | solubility in water [6]: weakly soluble in water

COc1cc(-c2csc(NC(=O)NCCNc3ccccc3)n2)cc(OC)c1OC [Compound 12, 1-(2-(Phenylamino)ethyl)-3-(4-(3,4,5-trimethoxyphenyl)thiazol-2-yl)urea]
IC50 [1]: > 100 µM | IC50 [2]: 88.5 ± 4.4 µM | IC50 [3]: > 100 µM | IC50 [4]: 91.8 ± 4.6 µM

COc1cc(-c2csc(NC(=O)CN/N=C3\C(=O)Nc4ccc(C)cc43)n2)cc(OC)c1OC [Compound 9b, (Z)-2-(2-(5-Methyl-2-oxoindolin-3-ylidene)hydrazinyl)-N-(4-(3,4,5-trimethoxyphenyl)thiazol-2-yl)acetamide]
IC50 [1]: 8.04 ± 0.4 µM | IC50 [2]: 9.93 ± 0.5 µM | IC50 [3]: 11.6 ± 0.6 µM | IC50 [4]: 13.4 ± 0.7 µM | IC50 (tubulin): 4.21 ± 0.26 µM

COc1cc(-c2csc(NC(=O)CN3CCNCC3)n2)cc(OC)c1OC [Compound 6a, 2-(Piperazin-1-yl)-N-(4-(3,4,5-trimethoxyphenyl)thiazol-2-yl)acetamide]
IC50 [1]: 8.17 ± 0.4 µM | IC50 [2]: 28.9 ± 1.4 µM | IC50 [3]: 40.9 ± 2 µM | IC50 [4]: 47.7 ± 2.4 µM | IC50 (tubulin): 4.5 ± 0.27 µM

COc1cc(-c2csc(NC(=O)CNc3ccc(Br)c(C(F)(F)F)c3)n2)cc(OC)c1OC [Compound 7d, 2-((4-Bromo-3-(trifluoromethyl)phenyl)amino)-N-(4-(3,4,5-trimethoxyphenyl)thiazol-2-yl)acetamide]
IC50 [1]: 28.1 ± 1.4 µM | IC50 [2]: 33.1 ± 1.7 µM | IC50 [3]: 41.4 ± 2.1 µM | IC50 [4]: 29.8 ± 1.5 µM | IC50 (tubulin): 3.42 ± 0.21 µM

COc1cc(-c2csc(NC(=O)CNC(C)C)n2)cc(OC)c1OC [Compound 5c, 2-(Isopropylamino)-N-(4-(3,4,5-trimethoxyphenyl)thiazol-2-yl)acetamide]
IC50 [1]: 11.9 ± 0.6 µM | IC50 [2]: 12.9 ± 0.6 µM | IC50 [3]: 15.5 ± 0.8 µM | IC50 [4]: 16 ± 0.8 µM | IC50 (tubulin): 2.95 ± 0.18 µM | cytotoxic effect, class in words, tested cell lines [5]: strong (11–20 (strong))

COc1cc(-c2csc(NC(=O)CNCCO)n2)cc(OC)c1OC [Compound 5a, 2-((2-Hydroxyethyl)amino)-N-(4-(3,4,5-trimethoxyphenyl)thiazol-2-yl)acetamide]
IC50 [1]: 22 ± 1.1 µM | IC50 [2]: 29.4 ± 1.5 µM | IC50 [3]: 30 ± 1.5 µM | IC50 [4]: 50.9 ± 2.5 µM | cytotoxic effect, class in words, tested cell lines [5]: moderate (21–50 (moderate))

CCCCNCC(=O)Nc1nc(-c2cc(OC)c(OC)c(OC)c2)cs1 [Compound 5b, 2-(Butylamino)-N-(4-(3,4,5-trimethoxyphenyl)thiazol-2-yl)acetamide]
IC50 [1]: 10.9 ± 0.5 µM | cytotoxic activity, class in words, HepG2 [1]: strong (11–20 (strong)) | IC50 [2]: 24.4 ± 1.2 µM | IC50 [3]: 22.8 ± 1.1 µM | IC50 [4]: 28.3 ± 1.4 µM

CCN1CCN(CC(=O)Nc2nc(-c3cc(OC)c(OC)c(OC)c3)cs2)CC1 [Compound 6c, 2-(4-Ethylpiperazin-1-yl)-N-(4-(3,4,5-trimethoxyphenyl)thiazol-2-yl)acetamide]
IC50 [1]: 33.9 ± 1.7 µM | IC50 [2]: 37.2 ± 1.9 µM | IC50 [3]: 41.4 ± 2.1 µM | IC50 [4]: 48.2 ± 2.4 µM

COc1cc(-c2csc(NC(=O)NCCCl)n2)cc(OC)c1OC [Compound 11, 1-(2-Chloroethyl)-3-(4-(3,4,5-trimethoxyphenyl)thiazol-2-yl)urea]
IC50 [1]: 93 ± 4.6 µM | IC50 [2]: 86.7 ± 4.3 µM | IC50 [3]: 95.8 ± 4.8 µM | IC50 [4]: 89.9 ± 4.5 µM | cytotoxic effect, class in words, tested cell lines [5]: weak (51–100 (weak))

COc1cc(-c2csc(Nc3csc(N)n3)n2)cc(OC)c1OC [Compound 10, N^4-(4-(3,4,5-Trimethoxyphenyl)thiazol-2-yl)thiazole-2,4-diamine]
IC50 [1]: 49.6 ± 2.5 µM | IC50 [2]: 55.3 ± 2.8 µM | IC50 [3]: 60.6 ± 3 µM | IC50 [4]: 48 ± 2.4 µM | cytotoxic effect, class in words, tested cell lines [5]: moderate-to-weak

COc1cc(-c2csc(NC(=O)CN3CCOCC3)n2)cc(OC)c1OC [Compound 6e, 2-Morpholino-N-(4-(3,4,5-trimethoxyphenyl)thiazol-2-yl)acetamide]
IC50 [1]: 19.8 ± 1 µM | cytotoxic activity, class in words, HepG2 [1]: strong (11–20 (strong)) | IC50 [2]: 18 ± 0.9 µM | cytotoxic activity, class in words, HCT-116 [2]: strong (11–20 (strong)) | IC50 [3]: 39.1 ± 2 µM | IC50 [4]: 58.8 ± 2.9 µM | IC50 (tubulin): 3.72 ± 0.23 µM

COc1cc(-c2csc(NC(=O)NCCN3CCOCC3)n2)cc(OC)c1OC [Compound 13b, 1-(2-Morpholinoethyl)-3-(4-(3,4,5-trimethoxyphenyl)thiazol-2-yl)urea]
IC50 [1]: 25.7 ± 1.3 µM | IC50 [2]: 27.4 ± 1.4 µM | IC50 [3]: 32 ± 1.6 µM | IC50 [4]: 43.9 ± 2.2 µM

COc1cc(-c2csc(NC(=O)CN3CCN(c4ccc(F)cc4)CC3)n2)cc(OC)c1OC [Compound 6d, 2-(4-(4-Fluorophenyl)piperazin-1-yl)-N-(4-(3,4,5-trimethoxyphenyl)thiazol-2-yl)acetamide]
IC50 [1]: 4.03 ± 0.2 µM | IC50 [2]: 15.7 ± 0.8 µM | IC50 [3]: 9.64 ± 0.5 µM | IC50 [4]: 18.7 ± 0.9 µM | IC50 (tubulin): 5 ± 0.3 µM

COc1cc(-c2csc(NC(=O)CNc3ccc(N4CCOCC4)cc3)n2)cc(OC)c1OC [Compound 7e, 2-((4-Morpholinophenyl)amino)-N-(4-(3,4,5-trimethoxyphenyl)thiazol-2-yl)acetamide]
IC50 [1]: 25.7 ± 1.3 µM | IC50 [2]: 31.2 ± 1.6 µM | IC50 [3]: 35 ± 1.7 µM | IC50 [4]: 41.5 ± 2.1 µM

COc1cc(-c2csc(NC(=O)CN/N=C3\C(=O)Nc4ccc(Cl)cc43)n2)cc(OC)c1OC [Compound 9a, (Z)-2-(2-(5-Chloro-2-oxoindolin-3-ylidene)hydrazinyl)-N-(4-(3,4,5-trimethoxyphenyl)thiazol-2-yl)acetamide]
IC50 [1]: 7.32 ± 0.4 µM | IC50 [2]: 10.1 ± 0.5 µM | IC50 [3]: 9.8 ± 0.5 µM | IC50 [4]: 10.6 ± 0.5 µM | IC50 (tubulin): 2.38 ± 0.14 µM

CCN1CCN(CCNC(=O)Nc2nc(-c3cc(OC)c(OC)c(OC)c3)cs2)CC1 [Compound 13a, 1-(2-(4-Ethylpiperazin-1-yl)ethyl)-3-(4-(3,4,5-trimethoxyphenyl)thiazol-2-yl)urea]
IC50 [1]: 14.2 ± 0.7 µM | cytotoxic activity, class in words, HepG2 [1]: strong (11–20 (strong)) | IC50 [2]: 20.1 ± 1 µM | cytotoxic activity, class in words, HCT-116 [2]: strong (11–20 (strong)) | IC50 [3]: 16.9 ± 0.8 µM | cytotoxic activity, class in words, MCF-7 [3]: strong (11–20 (strong)) | IC50 [4]: 32.4 ± 1.6 µM | cytotoxic activity, class in words, HeLa [4]: moderate (21–50 (moderate)) | IC50 (tubulin): 5.11 ± 0.31 µM

COc1cc(-c2csc(NC(=O)CN3CCN(C)CC3)n2)cc(OC)c1OC [Compound 6b, 2-(4-Methylpiperazin-1-yl)-N-(4-(3,4,5-trimethoxyphenyl)thiazol-2-yl)acetamide]
IC50 [1]: 74.6 ± 3.7 µM | IC50 [2]: 83.7 ± 4.2 µM | IC50 [3]: 65.3 ± 3.3 µM | IC50 [4]: 87.3 ± 4.4 µM

COc1cc(-c2csc(NC(=O)CNc3ccc([N+](=O)[O-])cc3)n2)cc(OC)c1OC [Compound 7c, 2-((4-Nitrophenyl)amino)-N-(4-(3,4,5-trimethoxyphenyl)thiazol-2-yl)acetamide]
IC50 [1]: 6.26 ± 0.3 µM | IC50 [2]: 7.3 ± 0.4 µM | IC50 [3]: 10 ± 0.5 µM | IC50 [4]: 9.85 ± 0.5 µM | IC50 (tubulin): 2 ± 0.12 µM
